The results in this text go back to ChEMBL document CHEMBL1133655, “Preparation and biological activity of amino acid and peptide conjugates of antitumor hydroxymethylacylfulvene” (J Med Chem, 2000).

Peptide text beside a SMILES is read from it. * marks the point of attachment. X1 = CC1=C(C*)C2=C(C)C3(CC3)[C@@](C)(O)C(=O)C2=C1 Some results are limits rather than exact numbers.

This experiment is described as follows: Concentration required for 50% toxicity in metastatic lung carcinoma (MV522) cells. The note with it: Homo sapiens. The procedure, abridged: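 Compounds held as 1 mg/mL DMSO stock, diluted in 20% DMSO/phosphate-buffered saline just before addition to MV 522 cultures; controls got equal DMSO/PBS. After 48 h incubation, cells were washed, stained with trypan blue and counted. Counts were reported as corresponding closely with colony-forming assay values.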
With `CC(=O)N[C@@H](CSCC1=C(C)C=C2C(=O)[C@](C)(O)C3(CC3)C(C)=C21)C(=O)N[C@@H](CC(C)C)C(=O)N[C@@H](CC(C)C)C(=O)N[C@@H](Cc1ccccc1)C(=O)O` (Ac-C(X1)LLF-OH), the IC50 (commonly the concentration that inhibits the measured activity by half) was over 40 µM.

As for `CC1=C(CO)C2=C(C)C3(CC3)[C@@](C)(O)C(=O)C2=C1` [IROFULVEN], the IC50 is 0.004 µM.

`CC1=C(CSCC[C@H](N)C(=O)O)C2=C(C)C3(CC3)[C@@](C)(O)C(=O)C2=C1` yielded an IC50 of over 50 µM.

Turning to `CC(=O)N[C@@H](CSCC1=C(C)C=C2C(=O)[C@](C)(O)C3(CC3)C(C)=C21)C(=O)N[C@@H](CC(C)C)C(=O)NCC(=O)N[C@@H](Cc1ccccc1)C(=O)O` (Ac-C(X1)LGF-OH), the IC50 turned out to be 28.2 µM.

In the case of `CC1=C(CSCC(NC(=O)CCC(N)C(=O)O)C(=O)NCC(=O)O)C2=C(C)C3(CC3)[C@@](C)(O)C(=O)C2=C1` (stereo partly specified), the IC50 turned out to be 15.5 µM.

For `CC(=O)NC(CSCC1=C(C)C=C2C(=O)[C@](C)(O)C3(CC3)C(C)=C21)C(=O)N[C@@H](C)c1ccccc1` (stereo partly specified), the IC50 amounted to 2.5 µM.

Take `CC(=O)N[C@@H](CSCC1=C(C)C=C2C(=O)[C@](C)(O)C3(CC3)C(C)=C21)C(=O)N[C@@H](Cc1ccccc1)C(=O)NCC(=O)N[C@@H](CC(C)C)C(=O)O` (Ac-C(X1)FGL-OH): half-maximal inhibition (IC50) required 37.2 µM.

`CC1=C(CSCC(N)C(=O)O)C2=C(C)C3(CC3)[C@@](C)(O)C(=O)C2=C1` (stereo partly specified) gave an IC50 of 29.2 µM.

For the compound `CC(=O)N[C@@H](CSCC1=C(C)C=C2C(=O)[C@](C)(O)C3(CC3)C(C)=C21)C(=O)N[C@@H](CC(C)C)C(=O)N[C@@H](CC(C)C)C(=O)N[C@@H](CC(C)C)C(=O)O` (Ac-C(X1)LLL-OH), the IC50 came to 24.7 µM.

As to `CC1=C2C(=C[C@@](C)(CO)C2O)C(=O)[C@](C)(O)C12CC2` (stereo partly specified), 0.073 µM corresponded to half-maximal inhibition (IC50).

`CC1=CC2=C(C)C3(CC3)[C@@](C)(O)C(=O)C2=C1` [ACYLFULVENE] registered an IC50 of 0.35 µM.
